Data on 24 molecules can be found in ChEMBL document CHEMBL1131523 (J Med Chem, 1998).

Peptide text beside a SMILES is read from it.

Series [1] is described as follows: compound was evaluated for reverse occurs for the rate constant(log K-1) at pH 1.0. The note with it: buffer. The series is classed as ADME. The procedure, abridged:
(§1)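 Transfer rate constants were measured in a triphasic water/octanol/water system (Kochi's flask). Compound in 40 mL of 0.06 mol L-1 phosphate buffer sat in compartment A, and 40 mL of the same buffer at the same pH sat in compartment B. 80 mL octanol was layered over both compartments.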

The nature of series [2]: Partition coefficient (logD1.0). The note with it: octanol/water, pH 1. The series is classed as physicochemical. The procedure, abridged: (§2)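 log D measured in n-octanol/aqueous phosphate buffer (0.02 mol L-1) by centrifugal partition chromatography in a multilayer coil separator–extractor at room temperature. UV detection was at the pH-dependent λmax. log D was computed from solute and solvent-front retention times, flow rate and column capacity. t0 came from K2Cr2O7 (pH > 4.5), CoCl2 (acidic pH) or biphenyl.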

Series [3] can be described thus: compound was evaluated for rate constant of transfer (log K1) at pH 7.4. The series is classed as ADME. Summed up:
as §1

A short description of series [4]: compound was evaluated for rate constant of transfer (log K1) at pH 3.0. It counts as ADME. The procedure, abridged: as §1
A short description of series [5]: compound was evaluated for reverse occurs for the rate constant(log K-1) at pH 7.4. The note with it: buffer. The series is classed as ADME. Summed up: as §1
The nature of series [6]: compound was evaluated for rate constant of transfer (log K1) at pH 1.0. The series is classed as ADME. Summed up: as §1
A short description of series [7]: (§3) Partition coefficient (logD3.0). It counts as physicochemical. The note with it: octanol/water, pH 3.
Series [8] in a line: compound was evaluated for reverse occurs for the rate constant(log K-1) at pH 3.0. It counts as ADME. The note with it: buffer. Summed up: as §1
A short description of series [9]: compound were evaluated for rate constant of transfer (log K1) at pH 7.4. It counts as ADME. Summed up:
as §1

A short description of series [10]: Partition coefficient (logD1.5). The note with it: octanol/water, pH 1.5.
Series [11] is described as follows: Partition coefficient (logD9.4). The note with it: octanol/water, pH 9.4.
Series [12] in a line: as §3. The note with it: octanol/water, pH 3.
A short description of series [13]: Partition coefficient (logD6.8). The note with it: octanol/water, pH 6.8.
Series [14] can be described thus: Pharmacokinetic parameter :half life in humans was reported. It counts as ADME, organism-based. The note with it: human, in vivo; read-out: T1/2 beta (converted).
A short description of series [15]: Pharmacokinetic parameter :drug bound to plasma was reported. The series is classed as ADME, cell-free.
A short description of series [16]: Pharmacokinetic parameter :volume apparent of distribution was reported. It counts as ADME, organism-based. The note with it: in vivo.
Series [17] can be described thus: compound was evaluated for saturable association constant (nKa) of isolated serum protein LDL.
A short description of series [18]: compound was evaluated for saturable association constant (nKa) of isolated serum protein VLDL.
Series [19] in a line: (§4) Partition coefficient (logD7.4). The series is classed as physicochemical. The note with it: octanol/water, pH 7.4.
The nature of series [20]: Lipophilicity parameter log Poct N. The note with it: octanol/water.
Series [21] is described as follows: Partition coefficient between dodecane and water (logDdod7.4). It counts as physicochemical. The note with it: pH 7.4.
Series [22] in a line: Lipophilicity parameter log Pdod N. The series is classed as physicochemical. The note with it: dodecane/water.
Series [23] in a line: compound was evaluated for rate constant of transfer (log K1) at pH 8.8. It counts as ADME. The procedure, abridged: as §1
A short description of series [24]: compound was evaluated for rate constant of transfer (log K1) at pH 4.6. The series is classed as ADME. Summed up: as §1
A short description of series [25]: compound was evaluated for reverse occurs for the rate constant(log K-1) at pH 8.8. It counts as ADME. The note with it: buffer. Summed up:
as §1

The nature of series [26]: compound was evaluated for reverse occurs for the rate constant(log K-1) at pH 4.6. The series is classed as ADME. The note with it: buffer. The procedure, abridged:
as §1

The nature of series [27]: Partition coefficient (logD4.6). The series is classed as physicochemical. The note with it: octanol/water, pH 4.6. Summed up: as §2
Series [28] is described as follows: as §4. The note with it: octanol/water, pH 7.4. The series is classed as physicochemical. Summed up: as §2
The source holds these as a separate data set.

For orientation: logD means lipophilicity at a set pH, counting ionised and neutral species. For the molecule `CN(C(=O)C1=C(O)c2ccccc2S(=O)(=O)N1C)c1ccccn1`, the “Log K-1” value in [1] is recorded as -1.69; in series [5], -1.73; in series [8], -1.63. Besides, the log distribution coefficient (logD) is -0.12 in series [2], 0.14 in series [7] and 0.14 in series [7] (read-out: logD). Moreover, the “Log K1” value in [3] is given as -1.22; in series [4] it was -1.19; in series [6], -1.51.

Take `COC1=C(C(=O)Nc2ccccn2)N(C)S(=O)(=O)c2ccccc21`: in series [1], the “Log K-1” value is on record as -1.69. Besides, the “Log K1” value in series [6] is -1.32. In series [7] (read-out: logD), the log distribution coefficient (logD) was 0.07.

Regarding `CC(C)C[C@H](N)C(=O)N[C@@H](Cc1ccccc1)C(=O)O` (H-Leu-Phe-OH), in [3], the “Log K1” value is on record as -2.55. Further, the “Log K-1” value in series [5] is -1.77.

As to `N[C@@H](Cc1ccccc1)C(=O)N[C@@H](Cc1ccccc1)C(=O)O` (H-Phe-Phe-OH), the “Log K-1” value in [5] is listed as -1.57. Further, in [7] (read-out: logD), the pH-dependent lipophilicity (logD) is -1.02. In addition, in series [9], the “Log K1” value is -2.29.

Take `N[C@@H](Cc1c[nH]c2ccccc12)C(=O)N[C@@H](Cc1ccccc1)C(=O)O` (H-Trp-Phe-OH): in [3], the “Log K1” value is -1.94. The “Log K-1” value in [5] is listed as -1.74. The pH-dependent lipophilicity (logD) in [7] (read-out: logD) is -0.52.

Take `N[C@@H](Cc1c[nH]c2ccccc12)C(=O)N[C@@H](Cc1ccc(O)cc1)C(=O)O` (H-Trp-Tyr-OH): in series [3], the “Log K1” value was -2.73. In [5], the “Log K-1” value is given as -1.72. In addition, in series [7] (read-out: logD), the logD was -1.38.

On to `Cc1ccc(/C(=C\CN2CCCC2)c2cccc(/C=C/C(=O)O)n2)cc1` [ACRIVASTINE], for which the logD in [10] is -0.93; in [11] it was 0.24; in series [7] (read-out: logD), 0.86; in [12], -0.48; in [13], -0.03.

On to `COc1ccc(CCN2CCC(Nc3nc4ccccc4n3Cc3ccc(F)cc3)CC2)cc1` [ASTEMIZOLE], for which, in series [14], the half-life is 26 h. The same molecule had a B in series [15] of 96%. Moreover, in [16], the Vd stood at 48 L/kg.

Regarding `CN1CCCC(n2nc(Cc3ccc(Cl)cc3)c3ccccc3c2=O)CC1` (stereo unspecified) [AZELASTINE], the half-life in series [14] is 25 h. In addition, the Vd in series [16] was 14.5 L/kg.

On to `CN(C)CCC(c1ccc(Br)cc1)c1ccccn1` (stereo unspecified) [BROMPHENIRAMINE], for which, in series [14], the half-life is 24.9 h. In [15], this molecule displayed a B of 72%. In series [16], the Vd was 10 L/kg.

Regarding `CC(C)(C(=O)O)c1ccc(C(=O)CCCN2CCC(OC(c3ccccc3)c3ccccc3)CC2)cc1` [CAREBASTINE], the half-life in series [14] was 16 h. Moreover, the B in series [15] was 98%. For the same molecule, the Vd in series [16] was found to be 2.4 L/kg.

In the case of `O=C(O)COCCN1CCN(C(c2ccccc2)c2ccc(Cl)cc2)CC1` (stereo unspecified) [CETIRIZINE], the nKa in [17] turned out to be 2.21 M/M; in series [18] it was 289 M/M.

Regarding `CN(C)CCC(c1ccc(Cl)cc1)c1ccccn1` (stereo unspecified) [CHLORPHENIRAMINE], the B in series [15] was 72%. In addition, in series [16], the Vd is 5.9 L/kg.

In [15], `CN(C)CCOC(c1ccccc1)c1ccccc1` [DIPHENHYDRAMINE] displayed a B of 98%.

In series [15], `CC(C)(C(=O)O)c1ccc(C(O)CCCN2CCC(C(O)(c3ccccc3)c3ccccc3)CC2)cc1` (stereo unspecified) [FEXOFENADINE] registered a B of 65%.

The logP is a log measure of how a compound divides between an organic and an aqueous phase. A lower logP goes with lower lipophilicity. In the case of `OCCOCCN1CCN(C(c2ccccc2)c2ccc(Cl)cc2)CC1` (stereo unspecified) [HYDROXYZINE], in series [14], the half-life is 20 h. For the same molecule, the logD was 3.1 in [19] and 0.9 in series [21]. The Vd in series [16] came to 30.5 L/kg. Besides, the logP in [20] was determined as 3.5. In series [22], the “Log Pdod N” value was found to be 1.25.

With `CC(CCc1ccccc1)NCC(O)c1ccc(O)c(C(N)=O)c1` (stereo unspecified) [LABETALOL], the entries for the “Log K1” value in series [23] and in series [24] were -0.89 and -2.07, respectively. The “Log K-1” value is listed as -2.22 in series [25] and -1.58 in series [26]. Besides, the log distribution coefficient (logD) in series [7] (read-out: logD) is 1.03; in series [27], -0.8.

For `CCOC(=O)N1CCC(=C2c3ccc(Cl)cc3CCc3cccnc32)CC1` [LORATADINE], the B in series [15] is 97%.

On to `CNCc1ccccc1` [N-BENZYLMETHYLAMINE], for which, in series [3], the “Log K1” value is given as -0.78. The “Log K-1” value in series [5] is -1.94. Besides, in [7] (read-out: logD), the pH-dependent lipophilicity (logD) was determined as 0.86.

`Oc1ccccc1` [PHENOL]: in [3], the “Log K1” value is recorded as -0.68. Besides, the “Log K-1” value in [5] is on record as -2.5. For the same molecule, the log distribution coefficient (logD) in [7] (read-out: logD) stood at 1.54.

For `CN1C(C(=O)Nc2ccccn2)=C(O)c2ccccc2S1(=O)=O` [PIROXICAM], the “Log K-1” value is recorded as -1.93 in series [1], -1.75 in series [5] and -2.42 in series [8]. Also, the logD in [2] was 0.63; in series [28], -0.08; in series [7] (read-out: logD), 1.43. The entries for the “Log K1” value in series [3], in series [4] and in [6] were -1.53, -0.69 and -1, respectively.

In the case of `c1ccncc1` [PYRIDINE], the “Log K1” value in series [3] was -0.83. Moreover, the “Log K-1” value in series [5] is recorded as -1.7.

As to `CC(C)(C)c1ccc(C(O)CCCN2CCC(C(O)(c3ccccc3)c3ccccc3)CC2)cc1` (stereo unspecified) [TERFENADINE], the half-life in [14] is 23 h. In [15], this molecule came in with a B of 98%. The Vd in series [16] is 2.9 L/kg.

For `Cc1ccc(/C(=C\CN2CCCC2)c2ccccn2)cc1` [TRIPROLIDINE], in [14], the half-life is 30 h. In [15], this molecule registered a B of 90%. Moreover, in series [16], the Vd is 8.7 L/kg.
